OXTR potentiate: human OXTR potentiation. P30559. CHO-OTR cells, Fluo-8 calcium fluorescence, potentiator mode; 0% = oxytocin EC15, 100% = EC100. activation, % at 3 µM. 0.061% of 320,000 active. AID 2445;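 active = activation above that plate's cutoff, the mean activation of tested compounds plus 3 SD, cut at about 6.6% in these data, passing the limit was not always enough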;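 also: 100% uses oxytocin at 75 nM as the full agonist control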
Target sequence (P30559 whole entry, looked up): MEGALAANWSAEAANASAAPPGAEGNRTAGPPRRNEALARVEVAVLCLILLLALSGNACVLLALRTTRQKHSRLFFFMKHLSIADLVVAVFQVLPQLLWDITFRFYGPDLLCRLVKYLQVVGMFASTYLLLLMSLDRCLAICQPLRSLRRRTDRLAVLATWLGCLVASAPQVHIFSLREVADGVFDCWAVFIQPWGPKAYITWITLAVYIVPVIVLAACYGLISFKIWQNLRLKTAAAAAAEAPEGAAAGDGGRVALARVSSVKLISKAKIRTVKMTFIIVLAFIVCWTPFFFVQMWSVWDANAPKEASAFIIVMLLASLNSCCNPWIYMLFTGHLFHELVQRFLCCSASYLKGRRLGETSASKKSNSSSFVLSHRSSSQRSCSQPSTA
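System: human OTR in CHO cells / Also added: sub-maximal oxytocin, roughly EC15 / Control set: EC15 oxytocin low, 75 nM oxytocin high / Schedule: 6 min compound pre-incubation at room temperature, 100 s kinetic read / Compound: single-point 3.0 µM / Replication: singlicate / Technique: Fluo-8 calcium dye fluorescence / Read-out basis: % activation of max/min ratio relative to oxytocin controls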
zfTRPN1 agonist: agonists of zebrafish TRPN1 channel; HEK293 zebrafish TRPN1-YFP, Fluo-8 calcium fluorescence; 100% = response to 87 µM carbachol; 0.18% of 220,000 active; activation, % at 3 µM;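 active = activation above its plate's cutoff, the mean activation of test wells on that plate plus 3 SD, cut at about 19% in these data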;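 also: 0% = DMSO alone and 100% = 87 µM carbachol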
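Control set: carbachol 87 µM as high control, DMSO as low control; system: HEK293 stable line with zebrafish TRPN1-YFP; read-out: % activation versus carbachol response; detection: intracellular calcium fluorescence with Fluo-8; doses: single test compound dose, 3 µM nominal, 0.3% DMSO; schedule: dye 1 h 37 °C plus 30 min RT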
OXTR ag: agonists of human oxytocin receptor | activation, % at 3 µM | CHO-OTR cells, Fluo-8 calcium fluorescence; normalized: DMSO 0%, oxytocin 100% | P30559 | 0.32% of 320,000 active;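 active = activation above the mean of all tested compounds plus 3 SD, cutoff set per screening run, cut at about 20% in these data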;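 also: peak over basal fluorescence ratio from a 100 s FLIPR kinetic read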
V1R ag counter: activates human V1a receptor in oxytocin agonist counter-screen | P37288 | CHO-V1R cells, Fluo-8 calcium fluorescence, agonist mode; 0% DMSO, 100% 3 nM vasopressin | activation, % at 3 µM | 0.25% of 320,000 active | AID 2797;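 active = activation above the mean activation of all tested compounds plus 3 SD, per screening run, cut at about 20% in these data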;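 also: signal is peak over basal fluorescence ratio across a 100 second FLIPR read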
TRPML3 ag: human mucolipin-3 channel agonism; activation, % at 3 µM; 0.29% of 220,000 active; AID 1448; Q8TDD5; HEK293 TRPML3-YFP, Fluo-8 calcium fluorescence; 100% = the carbachol control signal;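 active = activation above its plate's cutoff, the mean activation of the plate's test wells plus 3 SD, cut at about 12% in these data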;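 also: 0% = DMSO only wells and 100% = carbachol wells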
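system = HEK293 cells stably carrying human TRPML3-YFP | doses = one concentration, 3 µM nominal, 0.3% DMSO | timing = dye loading 1 h 37 °C then 30 min ambient, 125 s read | detection = Fluo-8 calcium dye fluorescence, ex 470-495, em 515-575 nm | benchmarks = high control carbachol 87 µM, low control DMSO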
The depositor's hits bear a star; · = no result given. Shown are actives, neighbours in structure and some others; about 0.55% of the full set was active somewhere.

SMILES	OXTR potentiate	zfTRPN1 agonist	OXTR ag	V1R ag counter	TRPML3 ag
COc1ccc(C(=O)/C=C/c2ccc(N(C)C)cc2)c(OC)c1	-23.2	43.9*	135.2*	153.8*	20.0*
O=C(c1ccc(S(=O)(=O)Nc2ccccc2)cc1)N1CCCC(C(F)(F)F)C1 (stereo not given)	-16.3	·	36.1*	43.2*	·
CN(C)/C=N/NC(=O)c1ccccc1Cl	8.4	0.7	0.4	-0.4	0.7
O=C(OCCN1C(=O)c2cccc3c(N4CCOCC4)ccc(c23)C1=O)c1cccc(Cl)c1	-11.5	5.7	23.3*	22.5*	7.4
COc1cc(/C=C2\CC/C(=C\c3ccc(OCCO)c(OC)c3)C2=O)ccc1OCCO	-18.7	49.8*	30.5*	42.9*	26.6*
Cc1ccc(NS(=O)(=O)c2ccc(C(=O)NCc3ccccn3)cc2)cc1	-16.0	·	25.0*	30.9*	·
O=C(Nc1ccc(F)c(Cl)c1)c1cncs1	-4.0	·	0.8	0.3	·
Cc1ccc(NS(=O)(=O)c2ccc(C(=O)NC3CCN(Cc4ccccc4)CC3)cc2)cc1	-10.1	·	21.5*	20.8*	·
CSc1ccc(Cn2nnc(C(=O)NCc3ccccc3)c2N)cc1	-26.3	18.8	35.5*	36.3*	11.3
Cc1ccc(NS(=O)(=O)c2ccc(C(=O)N3CCC3)cc2)cc1	-12.9	·	4.2	5.8	·
COc1cc(C)c(COc2ncnc3ccccc23)cc1OC	-3.9	·	2.3	4.3	·
CNC(=O)c1c(NC(=O)CS(=O)(=O)c2ccccc2)sc(C)c1C	-7.4	·	-0.3	-1.1	·
CC1=C/C(=C\C=C(C#N)C#N)N(C)c2ccccc21	-9.3	27.0*	23.1*	32.0*	16.9*
COc1cc(CN2CCNC(=O)C2CC(=O)O)cc(OC)c1 (stereo not given)	-1.3	0.6	-0.1	0.0	0.8
CC1CCN(C(=O)C2CCCN2S(=O)(=O)c2ccc(Cl)cc2)CC1 (stereo not given)	-4.3	·	-0.1	-0.1	·
O=S(=O)(/N=S1/CC=CCN1S(=O)(=O)c1ccccc1)c1ccccc1 (stereo not given)	-15.2	0.5	28.9*	31.0*	1.9
CN(CC(=O)O/N=C(\N)c1ccccn1)S(=O)(=O)c1ccccc1	4.1	-0.1	0.5	0.4	-0.1
C=CCN1C(=O)c2cccc3c(N4CCCCC4)ccc(c23)C1=O	-5.6	9.5	8.9	10.3	3.9
O=C(/C=C/c1ccc(N2CCC(c3ccccc3)=N2)cc1)c1ccccc1	-14.7	14.2	74.9*	107.8*	4.3
CCOc1ccc(S(=O)(=O)Nc2ccc(C(=O)N3CCCC3)cc2)cc1	-9.2	·	3.6	3.2	·
O=C(Nc1cc(C(=O)N2CCN(c3ccccc3O)CC2)ccc1Cl)c1cccs1	-13.1	·	0.1	0.5	·
CCCCCCCCCC[N+](C)(C)CC/C=C1/c2ccccc2Sc2ccc(Cl)cc21	-12.8	·	31.3*	36.9*	·
CCN(CC)CCNc1ncnc2c1[nH]c1ccc(OC)cc12	0.6	2.1	-0.4	-1.2	0.4
Oc1c(C=Nc2cccc3cccnc23)sc2ccccc12	-24.7	12.4	48.2*	65.5*	8.9
CC(C(=O)O)N(c1ccccc1Cl)S(C)(=O)=O (stereo not given)	0.8	·	0.9	1.1	·
SMILES	OXTR potentiate	zfTRPN1 agonist	OXTR ag	V1R ag counter	TRPML3 ag
O=C1CN(C(=O)COC(=O)CCC(=O)c2ccc(F)cc2)c2ccccc2N1	-4.2	·	3.5	2.9	·
COc1ccc(NC(=O)CN(C)C(C)C(=O)NC(=O)NC2CCCCC2)cc1 (stereo not given)	12.8	·	-0.5	1.8	·
CNc1ccc2c3c(cccc13)C(=O)N(C)C2=O	-26.5	·	192.0*	313.8*	·
O=C(Nc1cccnc1)c1ccc(COc2cc(Cl)ccc2Cl)o1	-21.7	0.3	4.4	7.0	-0.4
CCCC(=O)c1ccc(N2CCN(C(=O)c3ccccc3)CC2)c(F)c1	-20.9	4.7	10.3	8.0	2.8
CCCC(C(=O)Nc1ccc(S(=O)(=O)N2CCOCC2)cc1)c1ccccc1 (stereo not given)	-15.9	·	28.1*	20.5*	·
O=C1/C(=C/c2ccccc2)Nc2ccccc21	-8.9	1.0	46.0*	42.1*	-0.1
O=C(Nc1nnc(-c2ccccc2Cl)o1)c1nc2ccccc2s1	-9.7	89.2*	50.4*	58.5*	95.1*
COc1cc(/C=C(\C#N)c2nc3ccccc3o2)ccc1O	-32.5	65.5*	29.7*	23.9*	16.0*
COc1ccc(C2C(C(=O)c3cccs3)=C(O)C(=O)N2c2cccc(C)n2)cc1 (stereo not given)	-4.9	-1.0	-0.4	-0.4	0.2
CCCCn1c(N)c(N(CC(C)C)C(=O)c2ccc(-c3ccc(Cl)cc3)o2)c(=O)[nH]c1=O	-6.3	·	-2.8	-1.9	·
CS(=O)(=O)Nc1ccc(C(=O)NCc2ccccn2)cc1	-1.6	0.2	0.3	0.1	0.8
CCCn1c(=O)c(C(=O)NNC(=O)c2ccccc2Cl)c(O)c2ccccc21	-15.8	·	40.1*	30.5*	·
O=C1c2cccc3c(N4CCCCC4)ccc(c23)C(=O)N1c1cccc(O)c1	-13.5	70.5*	33.1*	39.8*	32.8*
CCOc1ccc(NS(=O)(=O)c2ccc(C(=O)N3CCCC(C)C3)cc2)cc1 (stereo not given)	-9.8	·	47.1*	39.3*	·
COc1cc(OC)c(-c2c3cc(O)c(=O)cc-3oc3cc(O)c(O)cc23)cc1OC	-11.9	291.0*	389.9*	389.2*	206.0*
CCCN(CCO)C1CCN(CCc2ccccc2)CC1	0.1	·	1.2	0.6	·
CN(C)/C=N/NC(=O)c1ccc(Cl)cc1	-0.6	34.1*	0.4	1.1	46.3*
COc1ccc2nc(NC(=O)CSc3nc(SC)ns3)sc2c1	-3.5	-0.3	-0.7	1.1	0.4
O=C(Nc1ncc(S(=O)(=O)c2ccc([N+](=O)[O-])cc2)s1)c1ccccc1F	-8.5	6.5	33.0*	41.4*	4.1
CCOC(=O)C1CN(S(=O)(=O)c2ccc(C)cc2)CCN1S(=O)(=O)c1ccc(C)cc1 (stereo not given)	-4.3	21.5*	0.4	0.7	0.4
CCCC(=O)Nc1cc(S(=O)(=O)N2CCCCC2)ccc1N1CCOCC1	0.4	·	0.9	0.3	·
COCc1nnc(SCC(=O)Nc2cccc(Cl)c2C)n1-c1ccccc1	-7.0	-1.0	1.5	0.3	0.2
Cc1cccc(CC2CC(=O)N(c3ccccc3)C2=O)c1 (stereo not given)	4.8	-0.4	-0.4	-0.1	0.1

Bioassay records: PubChem BioAssay, The Scripps Research Institute Molecular Screening Center
